From ChEMBL document CHEMBL5329160, “Design, synthesis, and mechanistic study of 2-piperazineone-bearing peptidomimetics as novel HIV capsid modulators” (RSC Med Chem, 2023)

Tested on: Human immunodeficiency virus 1
Experiment: Antiviral activity against HIV-1 IIIB infected in MT4 cells assessed as protection against virus induced cytotoxicity incubated for 5 days by MTT assay
Assay type: functional, organism-based
Settings: Human immunodeficiency virus 1, IIIB, MT4, 120 h

SMILES | EC50 [µM]
COc1ccc(N(C)C(=O)[C@H](Cc2ccccc2)NC(=O)CN2CCN(C(=O)c3ccc(C(F)(F)F)cc3)CC2=O)cc1 | ≥ 37
COc1ccc(N(C)C(=O)[C@H](Cc2cc(F)cc(F)c2)NC(=O)CN2CCN(C(=O)c3ccccc3C(F)(F)F)CC2=O)cc1 | 12
COc1ccc(N(C)C(=O)[C@H](Cc2ccccc2)NC(=O)CN2CCN(C(=O)c3ccc(Br)cc3)CC2=O)cc1 | > 11
COc1ccc(N(C)C(=O)[C@H](Cc2ccccc2)NC(=O)CN2CCN(C(=O)c3ccc([N+](=O)[O-])cc3)CC2=O)cc1 | > 16
COc1ccc(N(C)C(=O)[C@H](Cc2cc(F)cc(F)c2)NC(=O)CN2CCN(C(=O)c3ccc(F)cc3)CC2=O)cc1 | 20
COC(=O)c1ccc(C(=O)N2CCN(CC(=O)N[C@@H](Cc3ccccc3)C(=O)N(C)c3ccc(OC)cc3)C(=O)C2)cc1 | > 190
COc1ccc(N(C)C(=O)[C@H](Cc2cc(F)cc(F)c2)NC(=O)CN2CCN(C(=O)c3ccccc3N)CC2=O)cc1 | 18
COC(=O)c1ccc(C(=O)N2CCN(CC(=O)N[C@@H](Cc3cc(F)cc(F)c3)C(=O)N(C)c3ccc(OC)cc3)C(=O)C2)cc1 | 18
COc1ccc(N(C)C(=O)[C@H](Cc2ccccc2)NC(=O)CN2CCN(C(=O)c3cccc(N)c3)CC2=O)cc1 | ≥ 200

Tested on: Human immunodeficiency virus 2
Experiment: Antiviral activity against HIV-2 ROD infected in MT4 cells assessed as protection against virus induced cytotoxicity and measured after 5 days by MTT spectrophotometric assay
Assay type: functional, organism-based
Settings: Human immunodeficiency virus 2, ROD, MT4, 120 h

SMILES | EC50 [µM]
COc1ccc(N(C)C(=O)[C@H](Cc2ccccc2)NC(=O)CN2CCN(C(=O)c3ccc(C(F)(F)F)cc3)CC2=O)cc1 | ≥ 41
COc1ccc(N(C)C(=O)[C@H](Cc2cc(F)cc(F)c2)NC(=O)CN2CCN(C(=O)c3ccccc3C(F)(F)F)CC2=O)cc1 | 5
COc1ccc(N(C)C(=O)[C@H](Cc2ccccc2)NC(=O)CN2CCN(C(=O)c3ccc(Br)cc3)CC2=O)cc1 | > 11
COc1ccc(N(C)C(=O)[C@H](Cc2ccccc2)NC(=O)CN2CCN(C(=O)c3ccc([N+](=O)[O-])cc3)CC2=O)cc1 | > 16
COc1ccc(N(C)C(=O)[C@H](Cc2cc(F)cc(F)c2)NC(=O)CN2CCN(C(=O)c3ccc(F)cc3)CC2=O)cc1 | 21
COC(=O)c1ccc(C(=O)N2CCN(CC(=O)N[C@@H](Cc3ccccc3)C(=O)N(C)c3ccc(OC)cc3)C(=O)C2)cc1 | 24
COc1ccc(N(C)C(=O)[C@H](Cc2cc(F)cc(F)c2)NC(=O)CN2CCN(C(=O)c3ccccc3N)CC2=O)cc1 | 8.6
COC(=O)c1ccc(C(=O)N2CCN(CC(=O)N[C@@H](Cc3cc(F)cc(F)c3)C(=O)N(C)c3ccc(OC)cc3)C(=O)C2)cc1 | 26
COc1ccc(N(C)C(=O)[C@H](Cc2ccccc2)NC(=O)CN2CCN(C(=O)c3cccc(N)c3)CC2=O)cc1 | 27

Tested on: not listed separately
Experiment: Cytotoxicity against human MT4 cells assessed as reduction in cell viability after 5 days by MTT assay
Assay type: toxicity, cell-based
Settings: time 5 day

SMILES | CC50 at 120 h [µM]
COc1ccc(N(C)C(=O)[C@H](Cc2ccccc2)NC(=O)CN2CCN(C(=O)c3ccc(C(F)(F)F)cc3)CC2=O)cc1 | 42
COc1ccc(N(C)C(=O)[C@H](Cc2cc(F)cc(F)c2)NC(=O)CN2CCN(C(=O)c3ccccc3C(F)(F)F)CC2=O)cc1 | 110
COc1ccc(N(C)C(=O)[C@H](Cc2ccccc2)NC(=O)CN2CCN(C(=O)c3ccc(Br)cc3)CC2=O)cc1 | 11
COc1ccc(N(C)C(=O)[C@H](Cc2ccccc2)NC(=O)CN2CCN(C(=O)c3ccc([N+](=O)[O-])cc3)CC2=O)cc1 | 16
COc1ccc(N(C)C(=O)[C@H](Cc2cc(F)cc(F)c2)NC(=O)CN2CCN(C(=O)c3ccc(F)cc3)CC2=O)cc1 | 77
COC(=O)c1ccc(C(=O)N2CCN(CC(=O)N[C@@H](Cc3ccccc3)C(=O)N(C)c3ccc(OC)cc3)C(=O)C2)cc1 | 200
COc1ccc(N(C)C(=O)[C@H](Cc2cc(F)cc(F)c2)NC(=O)CN2CCN(C(=O)c3ccccc3N)CC2=O)cc1 | 160
COC(=O)c1ccc(C(=O)N2CCN(CC(=O)N[C@@H](Cc3cc(F)cc(F)c3)C(=O)N(C)c3ccc(OC)cc3)C(=O)C2)cc1 | 120
COc1ccc(N(C)C(=O)[C@H](Cc2ccccc2)NC(=O)CN2CCN(C(=O)c3cccc(N)c3)CC2=O)cc1 | > 230

Tested on: not listed separately
Experiment: Selectivity index, ratio of CC50 for human MT4 cells to EC50 for HIV-1 IIIB infected in human MT4 cells
Assay type: toxicity, cell-based
Settings: read-out: Ratio CC50/EC50

SMILES | selectivity ratio
COc1ccc(N(C)C(=O)[C@H](Cc2cc(F)cc(F)c2)NC(=O)CN2CCN(C(=O)c3ccccc3C(F)(F)F)CC2=O)cc1 | 9.2
COc1ccc(N(C)C(=O)[C@H](Cc2ccccc2)NC(=O)CN2CCN(C(=O)c3ccc(Br)cc3)CC2=O)cc1 | < 1
COc1ccc(N(C)C(=O)[C@H](Cc2ccccc2)NC(=O)CN2CCN(C(=O)c3ccc([N+](=O)[O-])cc3)CC2=O)cc1 | < 1
COc1ccc(N(C)C(=O)[C@H](Cc2cc(F)cc(F)c2)NC(=O)CN2CCN(C(=O)c3ccc(F)cc3)CC2=O)cc1 | 3.8
COC(=O)c1ccc(C(=O)N2CCN(CC(=O)N[C@@H](Cc3ccccc3)C(=O)N(C)c3ccc(OC)cc3)C(=O)C2)cc1 | < 1
COc1ccc(N(C)C(=O)[C@H](Cc2cc(F)cc(F)c2)NC(=O)CN2CCN(C(=O)c3ccccc3N)CC2=O)cc1 | 8.9
COC(=O)c1ccc(C(=O)N2CCN(CC(=O)N[C@@H](Cc3cc(F)cc(F)c3)C(=O)N(C)c3ccc(OC)cc3)C(=O)C2)cc1 | 6.7
COc1ccc(N(C)C(=O)[C@H](Cc2ccccc2)NC(=O)CN2CCN(C(=O)c3cccc(N)c3)CC2=O)cc1 | ≥ 1

Tested on: not listed separately
Experiment: Selectivity index, ratio of CC50 for human MT4 cells to EC50 for HIV-2 ROD infected in human MT4 cells
Assay type: toxicity, cell-based
Settings: read-out: Ratio CC50/EC50

SMILES | selectivity ratio
COc1ccc(N(C)C(=O)[C@H](Cc2cc(F)cc(F)c2)NC(=O)CN2CCN(C(=O)c3ccccc3C(F)(F)F)CC2=O)cc1 | 22
COc1ccc(N(C)C(=O)[C@H](Cc2ccccc2)NC(=O)CN2CCN(C(=O)c3ccc(Br)cc3)CC2=O)cc1 | < 1
COc1ccc(N(C)C(=O)[C@H](Cc2ccccc2)NC(=O)CN2CCN(C(=O)c3ccc([N+](=O)[O-])cc3)CC2=O)cc1 | < 1
COc1ccc(N(C)C(=O)[C@H](Cc2cc(F)cc(F)c2)NC(=O)CN2CCN(C(=O)c3ccc(F)cc3)CC2=O)cc1 | 3.7
COC(=O)c1ccc(C(=O)N2CCN(CC(=O)N[C@@H](Cc3ccccc3)C(=O)N(C)c3ccc(OC)cc3)C(=O)C2)cc1 | 8.3
COc1ccc(N(C)C(=O)[C@H](Cc2cc(F)cc(F)c2)NC(=O)CN2CCN(C(=O)c3ccccc3N)CC2=O)cc1 | 19
COC(=O)c1ccc(C(=O)N2CCN(CC(=O)N[C@@H](Cc3cc(F)cc(F)c3)C(=O)N(C)c3ccc(OC)cc3)C(=O)C2)cc1 | 4.6
COc1ccc(N(C)C(=O)[C@H](Cc2ccccc2)NC(=O)CN2CCN(C(=O)c3cccc(N)c3)CC2=O)cc1 | > 8.5

Molecular target: T1, Structural capsid protein (Human immunodeficiency virus 1, UniProt Q76129)
T1 sequence (Q76129 whole entry): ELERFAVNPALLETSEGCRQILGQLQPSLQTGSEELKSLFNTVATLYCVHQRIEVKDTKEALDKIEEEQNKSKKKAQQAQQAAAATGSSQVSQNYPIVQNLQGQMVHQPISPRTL
Experiment: Binding affinity to HIV-1 NL4-3 monomeric capsid protein by SPR analysis
Settings: not given
Procedure, shortened: (§1)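 SPR binding isotherms averaged over 3 replicates, with error bars as SD.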

SMILES | Kd [µM]
COc1ccc(N(C)C(=O)[C@H](Cc2cc(F)cc(F)c2)NC(=O)CN2CCN(C(=O)c3ccccc3C(F)(F)F)CC2=O)cc1 | 12

Molecular target: T1, Structural capsid protein
Experiment: Binding affinity to HIV-1 NL4-3 hexameric capsid protein by SPR analysis
Settings: not given
Procedure, shortened: as §1

SMILES | Kd [µM]
COc1ccc(N(C)C(=O)[C@H](Cc2cc(F)cc(F)c2)NC(=O)CN2CCN(C(=O)c3ccccc3C(F)(F)F)CC2=O)cc1 | 5.3

Molecular target: Structural capsid protein (Human immunodeficiency virus 1) (UniProt Q76129)
Sequence (Q76129 as listed by the source): as the sequence (Q76129 whole entry) above
Experiment: Ratio of Kd for HIV-1 NL4-3 monomeric capsid protein to Kd for HIV-1 NL4-3 hexameric capsid protein
Settings: not given

SMILES | Ratio
COc1ccc(N(C)C(=O)[C@H](Cc2cc(F)cc(F)c2)NC(=O)CN2CCN(C(=O)c3ccccc3C(F)(F)F)CC2=O)cc1 | 2.2

Molecular target: Structural capsid protein (Human immunodeficiency virus 1) (UniProt Q76129)
Experiment: Binding affinity to HIV-1 NL4-3 hexameric capsid protein assessed as Koff by SPR analysis
Settings: filed as modulator

SMILES | K [s⁻¹]
COc1ccc(N(C)C(=O)[C@H](Cc2cc(F)cc(F)c2)NC(=O)CN2CCN(C(=O)c3ccccc3C(F)(F)F)CC2=O)cc1 | 0.25
